Laboratory results: ChEMBL document CHEMBL1123454, “New alpha-methylene gamma-lactone derivatives of substituted nucleic acid bases as potential anticancer agents” (1986)
In brackets after ≈: the same amount, converted by molar mass.

Assays:
Mus musculus [1] = experiment: Compound was tested in vivo for antitumor activity at 12 mg/kg dose; assay type: functional
Summary of the method: (§1)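 Swiss male mice (18–20 g) inoculated ip on day 0 with 1×10^6 Ehrlich ascites carcinoma cells in 0.2 mL saline. Starting 24 h later, ip dosing once daily for 7 days; compound homogenized in saline with 2% Tween-80, at most 0.01 mL/g. Controls received vehicle alone. Six mice per dose, one control group per six groups. Deaths counted daily; median survival times expressed as T/C.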

Mus musculus [2] = experiment: Compound was tested in vivo for antitumor activity at 25 mg/kg dose; assay type: functional; summary of the method: as §1
Mus musculus [3] = experiment: Average survival days was measured by administrating the compound to Ehrlich ascites carcinoma (EAC) in swiss mice at 25 mg/kg dose; assay type: functional
Summary of the method: (§2)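 Swiss male mice (18–20 g) inoculated ip on day 0 with 1×10^6 EAC cells diluted in normal saline. Daily ip treatment began 24 h later for 7 days, compound homogenized in saline with 2% Tween-80, dose volume ≤0.01 mL/g; vehicle controls. Six mice per dose, one control group per six groups. Deaths counted daily; median survival times, T/C.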

Mus musculus [4] = experiment: Average survival days was measured by administrating the compound to Ehrlich ascites carcinoma(EAC) in swiss mice at 12 mg/kg dose; assay type: functional; summary of the method: as §2
[5] = In vitro concentration required to reduce the growth rate of KB cells in culture by 50%; assay type: functional; details: Homo sapiens, read-out: ED50 (the source's name)
Summary of the method: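 Cytotoxicity screened at the National Cancer Institute by its standard protocol against murine P-388 lymphocytic leukemia (PS) and human nasopharyngeal carcinoma KB cells in culture. ED50 (μg/mL) is the concentration that halves the growth rate relative to control cultures.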

PS = experiment: In vitro concentration required to reduce the growth rate of PS cells in culture by 50%; details: Mus musculus, read-out: ED50 (the source's name)
Mus musculus [6] = experiment: Average survival days was measured by administrating the compound to Ehrlich ascites carcinoma (EAC) in swiss mice at 12 mg/kg dose; assay type: functional; summary of the method: as §2

| SMILES | T/C (Mus musculus [1]) | T/C (Mus musculus [2]) | Average survival days (Mus musculus [3]) | Average survival days (Mus musculus [4]) | EC50 [5] | EC50 (PS) | Average survival days (Mus musculus [6]) |
| --- | --- | --- | --- | --- | --- | --- | --- |
| C=C1CC(CC)(CCn2cc(F)c(=O)[nH]c2=O)OC1=O (stereo not given) | 148 | 126 | 19.5 | 23 |  |  |  |
| C=C1CC(CC)(CCn2cc(C)c(=O)[nH]c2=O)OC1=O (stereo not given) | 163 | 170 | 25.5 | 24.5 |  |  |  |
| C=C1CC(CC)(CCn2cnc3c(S)ncnc32)OC1=O (stereo not given) | 116 | 113 | 17.5 | 18 |  |  |  |
| C=C1CC(C)(Cn2cnc3c(Cl)ncnc32)OC1=O (stereo not given) | 133 | 160 | 24 | 20 | 1.5 µg/mL (≈ 5.38 µM) | 0.17 µg/mL (≈ 0.61 µM) |  |
| C=C1CC(CC)(CCn2ccc(=O)[nH]c2=O)OC1=O (stereo not given) | 129 | 126 | 19.5 |  | 2.8 µg/mL (≈ 10.6 µM) | 0.35 µg/mL (≈ 1.32 µM) | 20 |
| C=C1CC(C)(Cn2cnc3c(S)ncnc32)OC1=O (stereo not given) | 107 | 123 | 18.5 | 16 | > 10 µg/mL | > 10 µg/mL |  |
| C=C1CC(C)(Cn2cnc3c(O)ncnc32)OC1=O (stereo not given) | 107 | 110 | 16.5 | 16 |  |  |  |
| C=C1CC(CC)(CCn2cnc3c(Cl)ncnc32)OC1=O (stereo not given) | 126 | 161 | 25 | 19.5 | 2.6 µg/mL (≈ 8.48 µM) | 0.25 µg/mL (≈ 0.815 µM) |  |
| C=C1CC(CC)(CCn2cc(F)c(=O)n(CCC3(CC)CC(=C)C(=O)O3)c2=O)OC1=O (stereo not given) | 138 | 123 | 21 | 23.5 |  |  |  |
| C=C1CC(CC)(CCn2cnc3c(O)ncnc32)OC1=O (stereo not given) | 113 | 109 | 17 | 17.5 |  |  |  |
| O=c1[nH]cc(F)c(=O)[nH]1 [FLUOROURACIL] |  | 220 | 33 |  |  |  |  |
